Assay results as given in ChEMBL document CHEMBL1255350, “Plasma and cerebrospinal fluid pharmacokinetics of moxifloxacin in a patient with tuberculous meningitis” (Antimicrob Agents Chemother, 2008).
Values after ≈ are worked out from the molar mass of the structure shown.

Key:
[1] = Cmax in CSF of patient with intracerebral and leptomeningeal tuberculosis at 800 […], po QD measured on day 3; format: ADME, organism-based, Cerebrospinal fluid; set-up: route oral; settings: human
Method in brief: (§1)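 Single patient on steady-state oral moxifloxacin, 400 or 800 mg once daily, sampled on day 3 of each dose. CSF was taken from an external lumbar drain and blood from a peripheral IV catheter into heparin tubes, predose and at 2, 4, 8, 12 and 24 h. Plasma was separated at 1,500 × g for 10 min at room temperature and stored at −20°C.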

[2] = Tmax in plasma of patient with intracerebral and leptomeningeal tuberculosis at 400 […], po QD measured on day 3; format: ADME, organism-based; set-up: route oral; settings: human
[3] = Tmax in CSF of patient with intracerebral and leptomeningeal tuberculosis at 800 […], po QD measured on day 3; format: ADME, organism-based, Cerebrospinal fluid; set-up: route oral; settings: human
[4] = fAUC (0 to 24 hrs) in plasma of patient with intracerebral and leptomeningeal tuberculosis at 800 […], po QD measured on day 3; format: ADME, organism-based; set-up: route oral; settings: human, in vivo
[5] = tested on: Homo sapiens; assay: Renal toxicity in patient with intracerebral and leptomeningeal tuberculosis at 800 […], po QD measured on day 3; format: organism-based; set-up: route oral; settings: in vivo
[6] = tested on: Homo sapiens; assay: Hepatotoxicity in patient with intracerebral and leptomeningeal tuberculosis at 400 […], po QD measured on day 3; format: toxicity, organism-based; set-up: route oral; settings: in vivo
[7] = tested on: Homo sapiens; assay: Cardiotoxicity in patient with intracerebral and leptomeningeal tuberculosis assessed as QT prolongation at 400 […], po […]; format: toxicity, organism-based; set-up: route oral; settings: in vivo
[8] = AUC (0 to 24 hrs) in CSF of patient with intracerebral and leptomeningeal tuberculosis at 800 […], po QD measured on day 3; format: ADME, organism-based, Cerebrospinal fluid; set-up: time < 24 hr, route oral; settings: human; method in brief: as §1
[9] = Cmax in CSF of patient with intracerebral and leptomeningeal tuberculosis at 400 […], po QD measured on day 3; format: ADME, organism-based, Cerebrospinal fluid; set-up: route oral; settings: human
[10] = Cmax in plasma of patient with intracerebral and leptomeningeal tuberculosis at 400 […], po QD measured on day 3; format: ADME, organism-based; set-up: route oral; settings: human
[11] = fAUC (0 to 24 hrs) in CSF of patient with intracerebral and leptomeningeal tuberculosis at 400 […], po QD measured on day 3; format: ADME, organism-based, Cerebrospinal fluid; set-up: route oral; settings: human, in vivo
Method in brief: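 Same patient and sampling: oral 400 or 800 mg once daily at steady state, day 3 of each dose, predose to 24 h, with CSF from a lumbar drain and heparinized blood from an IV catheter. Free AUC0-24 was calculated assuming 40% protein binding.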

[12] = fAUC (0 to 24 hrs) in CSF of patient with intracerebral and leptomeningeal tuberculosis at 800 […], po QD measured on day 3; format: ADME, organism-based, Cerebrospinal fluid; set-up: dose 800 mg/kg, route oral; settings: human, in vivo
[13] = AUC (0 to 24 hrs) in plasma of patient with intracerebral and leptomeningeal tuberculosis at 800 […], po QD measured on day 3; format: ADME, organism-based; set-up: time < 24 hr, route oral; settings: human
[14] = AUC (0 to 24 hrs) in CSF of patient with intracerebral and leptomeningeal tuberculosis at 400 […], po QD measured on day 3; format: ADME, organism-based, Cerebrospinal fluid; set-up: time < 24 hr, dose 400 mg/kg, route oral; settings: human
[15] = Tmax in CSF of patient with intracerebral and leptomeningeal tuberculosis at 400 […], po QD measured on day 3; format: ADME, organism-based, Cerebrospinal fluid; set-up: route oral; settings: human
[16] = tested on: Homo sapiens; assay: Hepatotoxicity in patient with intracerebral and leptomeningeal tuberculosis at 800 […], po QD measured on day 3; format: toxicity, organism-based; set-up: route oral; settings: in vivo
Method in brief: (§2)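 Safety was monitored during oral once-daily treatment at 400 and then 800 mg. QTc was tracked by ECG, and blood samples were taken for renal and liver function tests.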

[17] = Cmax in plasma of patient with intracerebral and leptomeningeal tuberculosis at 800 […], po QD measured on day 3; format: ADME, organism-based; set-up: route oral; settings: human
Method in brief: (§3)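 Single patient with intracerebral and leptomeningeal TB without active meningitis. Oral dosing once daily at 400 mg, then 800 mg, each sampled at steady state on day 3. Blood and CSF were drawn through a peripheral intravenous catheter and an external lumbar drain into heparin tubes. Sampling was predose and at 2, 4, 8, 12 and 24 h. Plasma was spun 1,500 × g for 10 min at room temperature and stored at −20°C.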

[18] = tested on: Homo sapiens; assay: Cardiotoxicity in patient with intracerebral and leptomeningeal tuberculosis assessed as QT prolongation at 800 […], po […]; format: toxicity, organism-based; set-up: route oral; settings: in vivo
[19] = AUC (0 to 24 hrs) in plasma of patient with intracerebral and leptomeningeal tuberculosis at 400 […], po QD measured on day 3; format: ADME, organism-based; set-up: time < 24 hr, route oral; settings: human; method in brief: as §3
[20] = Tmax in plasma of patient with intracerebral and leptomeningeal tuberculosis at 800 […], po QD measured on day 3; format: ADME, organism-based; set-up: route oral; settings: human
[21] = tested on: Mycobacterium tuberculosis; assay: Antimicrobial activity against Mycobacterium tuberculosis; format: functional
Method in brief: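 MIC for the patient's isolate was determined by the Middlebrook 7H10 agar dilution method. It was used to calculate AUC0-24/MIC ratios.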

[22] = tested on: Homo sapiens; assay: Renal toxicity in patient with intracerebral and leptomeningeal tuberculosis at 400 […], po QD measured on day 3; format: organism-based; set-up: route oral; settings: in vivo; method in brief: as §2
[23] = fAUC (0 to 24 hrs) in plasma of patient with intracerebral and leptomeningeal tuberculosis at 400 […], po QD measured on day 3; format: ADME, organism-based; set-up: route oral; settings: human, in vivo

COc1c(N2C[C@@H]3CCCN[C@@H]3C2)c(F)cc2c(=O)c(C(=O)O)cn(C3CC3)c12 [MOXIFLOXACIN]
Cmax [1]: 1420 ng/mL
Tmax [2]: 2 h
Tmax [3]: 4 h
fAUC [4]: 11600 ng·h/mL
Activity [5]: Non-toxic
Activity [6]: Non-toxic
Activity [7]: Non-toxic
AUC at 24 h [8]: 14300 ng·h/mL
Cmax [9]: 616 ng/mL
Cmax [10]: 1060 ng/mL
fAUC [11]: 8400 ng·h/mL
fAUC [12]: 14300 ng·h/mL
AUC at 24 h [13]: 19400 ng·h/mL
AUC at 24 h [14]: 8400 ng·h/mL
Tmax [15]: 4 h
Activity [16]: Non-toxic
Cmax [17]: 2450 ng/mL
Activity [18]: Non-toxic
AUC at 24 h [19]: 8900 ng·h/mL
Tmax [20]: 2 h
MIC [21]: 0.15 µg/mL (≈ 0.374 µM)
Activity [22]: Non-toxic
fAUC [23]: 5300 ng·h/mL
